Screening data deposited in PubChem by several laboratories.
GAA850 FXN act: FXN promoter activators, primary screen, cell-based, luciferase luminescence, HEK293 lucGAA850 | HEK293 lucGAA850 FXN promoter luciferase reporter, 24 h; percent of 10 µM SAHA response | activation, % at 6 µM | hit rate 0.56% among 360,000 | AID 540364, 2011;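 active = activation above the average of all compounds screened plus 3 SD, cutoff fixed separately per campaign, cut at about 7.5% in these data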
AHR activator: AHR activators, primary screen, cell-based, luminescence, luciferase reporter, human; Aryl hydrocarbon receptor (Homo sapiens), P35869; AHR-responsive luciferase reporter cells; activation, % at 5 µM; hit rate 2.5% among 320,000; AID 2796, 2010; in the data active = activation above about 47%
Target sequence (P35869 whole entry, looked up): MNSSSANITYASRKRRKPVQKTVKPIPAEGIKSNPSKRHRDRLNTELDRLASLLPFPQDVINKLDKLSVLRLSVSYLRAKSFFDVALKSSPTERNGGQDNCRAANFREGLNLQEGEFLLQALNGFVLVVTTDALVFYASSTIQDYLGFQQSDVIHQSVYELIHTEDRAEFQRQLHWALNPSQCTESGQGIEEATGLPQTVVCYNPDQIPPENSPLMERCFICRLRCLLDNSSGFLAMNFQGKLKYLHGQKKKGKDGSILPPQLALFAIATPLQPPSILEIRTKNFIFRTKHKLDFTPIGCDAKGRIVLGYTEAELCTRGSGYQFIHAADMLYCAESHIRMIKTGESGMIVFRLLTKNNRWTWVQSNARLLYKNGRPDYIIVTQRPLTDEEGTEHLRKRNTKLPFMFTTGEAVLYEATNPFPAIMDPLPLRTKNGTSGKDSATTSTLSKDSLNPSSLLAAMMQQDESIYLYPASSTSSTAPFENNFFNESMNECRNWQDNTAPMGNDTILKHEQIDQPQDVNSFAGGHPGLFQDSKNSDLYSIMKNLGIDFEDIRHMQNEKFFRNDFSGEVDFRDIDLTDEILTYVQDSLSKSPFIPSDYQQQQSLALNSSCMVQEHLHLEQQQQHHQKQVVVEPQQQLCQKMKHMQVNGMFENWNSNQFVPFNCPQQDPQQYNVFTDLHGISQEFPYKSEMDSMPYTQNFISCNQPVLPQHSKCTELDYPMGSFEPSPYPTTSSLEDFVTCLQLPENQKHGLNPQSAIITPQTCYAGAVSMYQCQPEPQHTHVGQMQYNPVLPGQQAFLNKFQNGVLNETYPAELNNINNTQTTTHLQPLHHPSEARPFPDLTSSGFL
STAT3 act-1: IL-6 driven STAT3 reporter potentiators, primary screen, U3A cells, luciferase, luminescence, MLSCN library | hit rate 0.91% among 190,000 | IL-6 STAT3-luciferase reporter; 100% = signal with IL-6 EC80 alone | activation (% of control), % at 5.6 µM | AID 871, 2007;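 active = activation above the screen-wide mean of compound activation plus 3 SD, cut at about 130% in these data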
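Material: human U3A cells carrying STAT3-luciferase construct. Measured by: reporter luminescence signal. Timing: compound 1 h, then IL-6 6 h at 37 °C.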
ABCB6 inh MLPCN: ABCB6 transporter inhibitors, primary screen, K562-ABCB6 cells, flow cytometry, MLPCN library; ATP-binding cassette sub-family B member 6 (Homo sapiens), Q9NP58; K562-ABCB6 porphyrin accumulation, 1 h; stronger effect = lower value; hit rate 0.19% among 360,000; AID 602162, 2011; fluorescence ratio to DMSO, % at 10 µM;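 active = fluorescence ratio to DMSO below 75%, the collection mean minus 3 SD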;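 also: signal is porphyrin accumulated inside mitochondria; lower ratio means ABCB6 inhibition with less porphyrin fluorescence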
STAT3 act-2: STAT3 reporter potentiators, retest of hits, confirmation, U3A cells, luciferase, luminescence. shares compounds with STAT3 act-1. potentiation (% of control), % at 5.7 µM. IL-6 potentiation; U3A cells lack STAT1; 100 means same as IL-6 alone. hit rate 64% among 1,200;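 active = percent activation of the STAT3 luciferase reporter above a set limit taken from the earlier primary screen, cut at about 130% in these data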
NFkB act STAT3ct: NF-kB reporter activators in human cells, counter-screen for STAT3 activator project; shares compounds with STAT3 act-1; NF-kappaB reporter activation; activation (% of control), % at 5.7 µM; hit rate 11% among 1,200; in the data active = activation above about 120%;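 also: reporter induced by TNF-alpha stimulation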
STAT1 act STAT3c: STAT1 reporter activators, IFN-gamma induced, counter-screen for STAT3 activator project, cell-based, NIH 3T3, luciferase luminescence. activation (% of control), % at 5.7 µM. hit rate 13% among 1,200. NIH 3T3 STAT1-luciferase reporter. AID 1318, 2008. shares compounds with STAT3 act-1;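 active = activation above the solvent-only control well mean plus 3 SD, set per screening run, cut at about 120% in these data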
Numbers stand for hits; i = inactive; nt = no result given. The list is not random: actives were taken first. Their share in the collection is about 3.3%.

SMILES | GAA850 FXN act | AHR activator | STAT3 act-1 | ABCB6 inh MLPCN | STAT3 act-2 | NFkB act STAT3ct | STAT1 act STAT3c
COC(=O)c1cc2c(C)nn(-c3ccccc3)c2s1 | i | i | 158 | i | 139 | i | i
CC1(C(=O)NS(=O)(=O)c2cccc(F)c2)CCN1C(=O)Cc1ccccc1 (stereo not drawn) | i | nt | nt | i | nt | nt | nt
COC(=O)CCCC(=O)NC1CCCc2c1cnn2-c1ccc(F)cc1F (stereo not drawn) | i | i | nt | i | nt | nt | nt
C(=NN1CCCCCC1)c1ccccc1 | i | nt | nt | i | nt | nt | nt
Cc1c(NC(=O)COC(=O)c2cc3c4ccccc4n(C)c3s2)c(=O)n(-c2ccccc2)n1C | i | i | 158 | i | 136 | i | i
Cc1sc2c(c1C)CN(C(C)(C)C)CN2C(=O)c1ccccc1 | i | i | 142 | i | i | i | i
COCCNC(=O)c1cc2c(-c3ccc(Cl)cc3)nn(C)c2s1 | i | 59 | 152 | i | 139 | i | i
COc1ccc(NC(=O)c2[nH]c(C)c(C(C)=O)c2C)cc1 | i | 61 | 143 | i | 159 | 121 | 129
COc1ccc(C(C)=O)c2c(O)cccc12 | i | i | 150 | i | 148 | i | i
Cn1ccnc1Sc1ccc(/C=N/NC(=O)c2ccccc2O)cc1[N+](=O)[O-] | i | i | 149 | i | 177 | i | 124
O=C(OCc1nc2ccccc2s1)C1CCN(S(=O)(=O)c2cccs2)CC1 | i | i | 144 | i | 140 | 123 | 131
c1ccc(C2=Nc3ccccc3SC2c2nc3ccccc3[nH]2)cc1 (stereo not drawn) | nt | i | 158 | nt | 147 | 130 | 152
N#Cc1ccc(/C=C\c2nccc3c2[nH]c2ccccc23)cc1 | i | i | 157 | i | 141 | i | i
COC(=O)C1C(=O)c2c([nH]c(C(=O)OC3CCCC3C)c2C)CC1C (stereo not drawn) | i | i | i | i | nt | nt | nt
CCCOc1ccc(-c2nc(OC)c3ccccc3n2)cc1 | i | 77 | 142 | i | 152 | i | i
CCOc1ccc(NC(=O)COc2ccc3c(c2)CCC3)cc1OC | i | i | nt | i | nt | nt | nt
CC(=O)n1cc(C(C[N+](=O)[O-])SCCN)c2ccccc21 (stereo not drawn) | i | 51 | 141 | i | 138 | i | i
CCCCNC(=O)c1cc2c(-c3ccc(Cl)cc3)nn(C)c2s1 | i | 50 | 138 | i | 151 | i | i
O=C(N/N=C/c1ccc2c(c1)OCO2)c1ccccn1 | i | i | i | i | nt | nt | nt
CN(C)c1ccc(N=Nc2nc3ccccc3n2C)cc1 | i | i | nt | i | nt | nt | nt
CC(/C=C/c1ccccc1)=N/O | i | i | i | i | nt | nt | nt
CCOC(=O)c1c(-c2cccs2)csc1NC(=O)CC(C)C | i | i | i | i | nt | nt | nt
COc1ccc(S(=O)(=O)Nc2c(C(=O)O)[nH]c3ccccc23)c(OC)c1 | i | i | 166 | i | 159 | i | i
NC(=O)Cn1c2[n+](c3ccccc31)CC(O)CS2 (stereo not drawn) | i | i | i | i | nt | nt | nt
Cc1cc(C(=O)Cn2nc(C(=O)O)c3ccccc3c2=O)c(C)n1CCc1ccc(F)cc1 | i | i | nt | i | nt | nt | nt
SMILES | GAA850 FXN act | AHR activator | STAT3 act-1 | ABCB6 inh MLPCN | STAT3 act-2 | NFkB act STAT3ct | STAT1 act STAT3c
Cn1c(SCC(=O)Nc2ccc3cn[nH]c3c2)nnc1-c1cccs1 | i | i | 162 | i | 149 | i | i
CCC(Oc1ccccc1)C(=O)Nc1nnc(S(=O)(=O)N2CCCCC2)s1 (stereo not drawn) | i | i | nt | i | nt | nt | nt
Cc1cc(=O)[nH]c(N/N=C/c2c[nH]c3ccccc23)n1 | i | i | nt | i | nt | nt | nt
O=C(Cc1cccs1)Nc1ccccn1 | i | i | 157 | i | 137 | i | i
COC(=O)[C@@]12CCCN1[C@H](c1ccc(-c3ccc(C(C)=O)cc3)c(OC)c1)[C@H]1C(=O)N(C)C(=O)[C@H]12 | i | i | nt | i | nt | nt | nt
COC(=O)C1=C(NC(=O)c2ccccc2[N+](=O)[O-])CCS1 | i | i | i | i | nt | nt | nt
O=C(COC(=O)/C=C/c1ccccc1[N+](=O)[O-])NC1CC1 | i | i | 149 | i | 142 | i | i
Clc1ccc(C=NN2CCCCCC2)cc1Cl | i | nt | nt | i | nt | nt | nt
O=C(Cc1ccccc1)N/N=C/c1ccc(S(=O)(=O)O)o1 | i | i | nt | i | nt | nt | nt
O=C(Cc1cccc2ccccc12)NCC(=O)Nc1ccccc1F | i | i | nt | i | nt | nt | nt
Cc1ccc(S(=O)(=O)/N=C2/C=C(Sc3ncn[nH]3)C(=O)c3ccccc32)cc1 | i | 57 | 141 | i | i | i | i
CCN(CC)C(=O)CSc1nc2ncc(Cl)cc2[nH]1 | i | i | i | i | nt | nt | nt
Cc1cc(N2C(=O)c3ccc(C(=O)Nc4ccc(CC(=O)O)cc4)cc3C2=O)no1 | i | i | nt | i | nt | nt | nt
CCN(C(=O)CSc1nc(C)nc2sc(C)c(C)c12)c1ccc(F)cc1 | i | i | nt | i | nt | nt | nt
O=P1(O)C=C(c2ccccc2)OC(c2ccccc2)=C1 | i | i | 136 | i | 145 | i | 127
Cc1cc(C)nc(NC(=O)CSc2nc3ccccc3s2)n1 | i | i | i | i | nt | nt | nt
Cc1cc(C)nc(SCc2ccc(C(=O)N/N=C3\CC(C)CC(C)(C)C3)cc2)n1 (stereo not drawn) | i | i | i | i | nt | nt | nt
CC1COc2ccccc2N1C(=O)c1ccc(Cl)nc1 (stereo not drawn) | i | i | 145 | i | 136 | i | i
O=C(c1cccnc1)N1CCc2ccccc21 | i | i | 159 | i | 140 | i | i
CCN(c1ccccc1)S(=O)(=O)c1ccc2c(c1)N(C(C)=O)CCO2 | i | i | nt | i | nt | nt | nt
CN(C)S(=O)(=O)N1CCc2ccccc21 | i | i | 146 | i | i | i | i
CCOc1ccccc1C(=O)Nc1nncs1 | i | i | i | i | nt | nt | nt
Cc1cc(C)c2c(N)c(-c3nnc(SCc4ccc(Cl)cc4)n3C)sc2n1 | i | i | nt | i | nt | nt | nt
CC(=O)Oc1ccc(-c2nc(-c3cccnc3)no2)cc1 | i | i | i | i | nt | nt | nt
Clc1ccc(/C=C\c2nccc3c2[nH]c2ccccc23)cc1 | i | nt | 148 | i | 145 | i | i
COc1ccc(CN(C)C(=O)c2cc(-c3ccccc3)nc3ccc(C)cc23)c(OC)c1 | i | nt | nt | i | nt | nt | nt
O=C(Nc1cccc(S(=O)(=O)N2CCCCC2)c1)c1ccc2c(=O)n3c(nc2c1)CCCCC3 | i | i | i | i | nt | nt | nt
CCc1ccc(CNCCSc2nnnn2C)cc1 | i | i | i | i | nt | nt | nt
CCOC(=O)c1cc2c(C)nn(-c3ccccc3)c2s1 | i | i | 148 | i | i | i | i
